SENP1 FRET inh: inhibitors of human SENP1 SUMO protease catalytic domain; Q9P0U3; recombinant SENP1 catalytic domain, CyPet-SUMO1-YPet FRET cleavage; inhibition, % at 10 µM; actives 0.21% (n = 360,000); AID 624204;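 active = inhibition at least 30% at 10 µM, raw YFP signal under a set limit, fluorescence ratio 0.5 to 1.5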;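 also: 0% = enzyme with DMSO and 100% = no enzyme wells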
Target sequence (Q9P0U3 419-644 limits assumed): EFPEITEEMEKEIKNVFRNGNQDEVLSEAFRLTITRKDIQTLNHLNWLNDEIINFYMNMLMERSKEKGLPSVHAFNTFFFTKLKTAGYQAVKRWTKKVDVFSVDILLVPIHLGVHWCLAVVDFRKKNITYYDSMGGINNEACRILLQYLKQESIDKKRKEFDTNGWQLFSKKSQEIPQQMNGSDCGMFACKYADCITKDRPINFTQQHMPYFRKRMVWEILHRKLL
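Material – human SENP1 catalytic domain · Input – SENP1 enzyme, 20 pM final · Compound dosing – single concentration of 10 µM compound, 0.5% DMSO final · Timing – enzyme reaction for 50 min at room temperature, dark · Measured by – FRET fluorescence in CFP and YFP emission channels · Control set – no-enzyme wells low, DMSO-plus-enzyme wells high control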
SENP8 block-1: SENP8 protease inhibition. actives 1.2% (n = 330,000). AID 2540. inhibition, % at 10 µM. purified SENP8, Z-RLRGG-aminoluciferin cleavage, luminescence. Q96LD8; in the data active = inhibition above about 50%
Platelet DG rel: platelet dense granule release activity | human platelet-rich plasma, SFLLRN dense granule ATP release, luminescence | inhibition, %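 (compounds screened at 7.5 µM in platelet-rich plasma)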 | actives 0.22% (n = 300,000) | AID 1663;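 active = mean replicate score, as percent of positive control, at or above 50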
SENP7 block: SENP7 protease inhibition; inhibition, % at 5 µM; AID 434973; Q9BQF6; actives 1.5% (n = 330,000); recombinant SENP7, Z-RLRGG-aminoluciferin luminescence, 40 min;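 active = inhibition above about 50% at the single test dose, limit read from the data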;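 also: plate controls were DMSO with enzyme for no effect and no enzyme buffer wells for full effect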
Target sequence (Q9BQF6 706-1050 limits assumed): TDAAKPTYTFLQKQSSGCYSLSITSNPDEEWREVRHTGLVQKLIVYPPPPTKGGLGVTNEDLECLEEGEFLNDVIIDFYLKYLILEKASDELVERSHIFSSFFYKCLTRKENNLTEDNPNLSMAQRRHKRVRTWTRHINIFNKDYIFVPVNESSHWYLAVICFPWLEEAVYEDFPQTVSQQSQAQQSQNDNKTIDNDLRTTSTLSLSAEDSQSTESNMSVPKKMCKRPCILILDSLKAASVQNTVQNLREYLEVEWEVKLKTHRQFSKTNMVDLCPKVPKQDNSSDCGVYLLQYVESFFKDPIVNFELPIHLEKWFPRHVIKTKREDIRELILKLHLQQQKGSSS
SENP6 block: blocks the human protease SENP6; Q9GZR1; Recombinant SENP6 catalytic domain, aminoluciferin luminescence; inhibition, % at 10 µM; actives 1.8% (n = 330,000);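 active = inhibition above about 50% at the single tested dose, limit read from the data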;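 also: plate controls were DMSO wells with enzyme for no effect and DMSO wells lacking enzyme for full effect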
SENP8 block-2: inhibitors of human SENP8 protease; recombinant SENP8, Nedd8 substrate fluorescence; inhibition, % at 20 µM; AID 602440; actives 0.64% (n = 360,000); in the data active = inhibition mostly above about 40%, no sharp cut-off; inactive = mostly below about 27%
SENP8 conf: SENP8 (human) inhibition, single concentration confirmation. shares compounds with SENP8 block-2. purified SENP8, Nedd8-AMC/pro-Nedd8 cleavage fluorescence, 30 min. inhibition, % at 25 µM. actives 15% (n = 1,400); in the data active = inhibition mostly above about 39%, no sharp cut-off; inactive = mostly below about 34%
The depositor's hits bear a star; · = no result given. This is a sample that favours compounds with a hit; in the whole collection about 2.6% have one here.

SMILES | SENP1 FRET inh | SENP8 block-1 | Platelet DG rel | SENP7 block | SENP6 block | SENP8 block-2 | SENP8 conf
COc1ccc(OCCN2C(=O)c3cccc(N)c3C2=O)cc1 | -24.5 | 18.0 | -1.3 | 20.7 | 39.5 | -337.7 | ·
CCCCNC(=O)/C=C1\Sc2ccccc2NC1=O | -10.6 | -7.2 | 8.5 | 7.0 | 10.6 | -224.3 | ·
Cc1cccc(-c2cnn(-c3cccc([N+](=O)[O-])c3)c2N)c1 | -0.3 | -7.6 | -1.9 | 1.8 | 5.3 | 15.3 | ·
COc1cc(/C=C2\SC(=O)N(Cc3ccc(F)cc3)C2=O)cc([N+](=O)[O-])c1O | 10.5 | 7.2 | 5.7 | -4.3 | 7.3 | 40.5* | 20.7
O=C(NC1CCCCC1)Oc1ccccc1 | 1.9 | -11.1 | -14.7 | -8.8 | -7.2 | 40.3* | 9.8
COCCNC(=O)Cn1nc(-c2ccc(C)cc2)ccc1=O | 0.0 | -1.5 | -0.6 | -2.3 | 2.0 | -20.9 | ·
COc1cc(SC)ccc1C(=O)Nc1ccccn1 | -0.1 | 17.7 | 4.4 | 44.2 | 47.2 | 14.5 | ·
Cc1cccnc1NC(=O)c1ccc2c(c1)OCO2 | 1.5 | -3.1 | 10.7 | 1.4 | -1.7 | 14.1 | ·
Cc1ccc(C(=O)OCC(=O)Nc2ccc(Cl)cn2)s1 | -2.4 | -2.6 | · | -13.8 | -14.5 | 7.2 | ·
CCc1ccccc1N1CC(C(=O)N2Cc3ccccc3CC2C(N)=O)CC1=O (stereo not given) | 1.3 | -7.0 | · | -5.3 | -1.9 | 0.9 | ·
CC(C)(C)C(=O)NCCCc1nc2ccccc2n1CCCOc1ccc(Cl)cc1 | 0.6 | -1.6 | -74.5 | 5.6 | -14.1 | 41.1* | 24.9
CCOC(=O)c1sc(C)c2c(=O)n(CC(=O)c3ccc(Br)cc3)nnc12 | 0.4 | -6.4 | -6.1 | 3.6 | -8.9 | 40.5* | 17.9
O=[N+]([O-])c1ccc(NN=C2CC3CCC2C3)c([N+](=O)[O-])c1 (stereo not given) | 4.8 | · | · | · | · | 40.6* | -0.8
CNc1cc([N+](=O)[O-])ccc1N/C=C/C(=O)c1cccs1 | 16.8 | -9.8 | -1.9 | -10.7 | 9.3 | 42.0* | 19.0
COc1cccc(OCCNc2cc(N3CCCCC3)ccc2[N+](=O)[O-])c1 | 1.2 | -2.6 | -1.2 | -1.2 | -5.1 | 60.3* | 15.8
COc1cccc(COC(=O)c2ccc3c(c2)NC(=O)C(C)S3)c1OC (stereo not given) | -1.6 | 5.9 | 4.1 | 3.0 | -16.5 | 0.2 | ·
C=CC[C@]12C[C@@H](OC)C(=O)C=C1O[C@@H](c1ccc(OC)c(OC)c1)[C@H]2C | -1.9 | 4.2 | 0.0 | -2.2 | -2.8 | 41.5* | 11.4
Cc1ccc(NC(=O)CN2C(=O)NC(Cc3ccccc3)C2=O)c(Br)c1 (stereo not given) | 0.1 | 1.5 | -7.2 | 4.9 | -12.1 | 11.2 | ·
Cn1nc(C(=O)OCC(=O)Nc2ccc(SC(F)F)cc2)c2ccccc2c1=O | 1.9 | -9.1 | · | -0.2 | -26.0 | 9.0 | ·
O=[N+]([O-])c1ccc(S(=O)(=O)N2CCN(Cc3c[nH]c4ccccc34)CC2)cc1 | 5.5 | 5.3 | -6.1 | 3.0 | 3.1 | 59.1* | 23.7
O=C(CN1CCN(C(=O)N2CCOCC2)CC1)Nc1ccc(Br)cc1 | 1.0 | -6.7 | 2.4 | 4.1 | -12.5 | 40.9* | 12.0
CC(=O)NC(c1ccccc1)c1cc(Cl)c2cccnc2c1O (stereo not given) | 0.3 | -10.8 | 14.3 | 11.1 | -4.3 | 16.4 | ·
COc1ccc(O)c(C(c2c(C)[nH][nH]c2=O)c2c(C)[nH][nH]c2=O)c1 | 6.4 | 10.7 | -0.5 | 4.4 | 15.2 | 75.7* | 47.2*
Cn1c2ccccc2c2nnc(NN)nc21 | 3.5 | 4.3 | 2.5 | -11.0 | 16.8 | 76.9* | 37.9*
COc1ccc2c(c1)C(=O)N(c1ccccc1OC)C(=O)C2 | 7.7 | -0.8 | -2.1 | -17.4 | -2.7 | 69.4* | 38.2*
SMILES | SENP1 FRET inh | SENP8 block-1 | Platelet DG rel | SENP7 block | SENP6 block | SENP8 block-2 | SENP8 conf
CC(C)c1noc2ncc(C(=O)c3cc(Cl)cc(Cl)c3O)cc12 | 18.3 | -6.0 | -4.6 | 2.2 | -2.7 | 45.9* | 18.5
CC(C)NC(=O)c1ccc(CN2CCc3ccccc3C2)cc1 | -1.7 | 7.6 | -3.2 | 2.3 | -7.9 | 44.0* | 6.8
CN(C)c1ccc(C=Nc2ccccc2)cc1 | -1.2 | -5.8 | 3.7 | -3.2 | -10.8 | -0.2 | ·
CC1CCN(c2nc3ccc(C(=O)NCCCN4CCCCC4)cc3s2)CC1 | 1.2 | -3.6 | 4.6 | -2.8 | 0.3 | -1.1 | ·
Cc1c(C(=O)N(C)C)sc(NC(=O)c2cc([N+](=O)[O-])cc([N+](=O)[O-])c2)c1C#N | 1.3 | -2.9 | -1.3 | 8.0 | -1.7 | 43.7* | 27.6
O=C(Nc1ccc(N2CCCCC2)cc1)c1ccc2ccccc2n1 | 13.2 | 31.0 | 2.2 | 39.0 | 38.1 | 40.2* | 15.4
CCCN(C(=O)CSc1nc2ccccc2n1CC)C1CCS(=O)(=O)C1 (stereo not given) | -1.8 | -11.3 | -9.9 | -15.4 | -25.5 | 1.4 | ·
COc1cc(/C=C(/C#N)C(=O)Nc2ccc(Cl)cc2)ccc1Oc1nc(Cl)ncc1F | -52.9 | 5.2 | 18.2 | 6.0 | 11.8 | 2.4 | ·
CC(C(=O)O/N=C(\N)c1ccccn1)c1ccc([N+](=O)[O-])cc1 (stereo not given) | 1.0 | 3.9 | 9.9 | 4.3 | 9.9 | 8.0 | ·
O=C(CN(Cc1ccc(Cl)cc1)C(=O)CNS(=O)(=O)c1ccc(F)cc1)NCC1CCCO1 (stereo not given) | 2.0 | -1.3 | 6.9 | -8.3 | -14.2 | 15.9 | ·
Cc1c(C(=O)NC(=S)N(Cc2ccccc2)c2ccccn2)cccc1[N+](=O)[O-] | -0.9 | 4.6 | · | -4.8 | -1.9 | 8.7 | ·
COc1ccc2ccccc2c1C1CC(=O)N2CN(C3CCCCC3)CSC2=C1C#N (stereo not given) | 3.5 | -1.7 | 0.3 | -4.4 | -0.3 | 75.3* | 8.8
Cc1nc2ccccc2n1CC(O)COCC1CC=CCC1 (stereo not given) | 0.7 | -2.8 | -28.7 | -2.0 | -1.5 | 43.0* | -4.8
CC1(C)OC(c2ccccc2)=C/C(=C/C=N/NC(=O)c2ccncc2)O1 | 3.2 | -0.1 | -10.3 | -5.0 | -14.0 | 41.4* | 24.5
CC1CN(c2ccc([N+](=O)[O-])c(NCCOc3ccc(Cl)cc3)c2)CC(C)N1 (stereo not given) | 2.4 | -6.2 | 0.2 | -1.5 | 2.0 | 46.2* | 15.7
COc1ccc(C#Cc2ccc(C3=CC(=O)CC(C)(C)C3=O)cc2)cc1 | 22.8 | · | · | · | · | -12.9 | ·
CC1CN(c2ccc([N+](=O)[O-])c(NCCOc3ccccc3)c2)CC(C)N1 (stereo not given) | 1.4 | 1.1 | 14.8 | 0.9 | -14.6 | 38.3* | 5.7
O=C1CC(c2ccc(O)cc2)Oc2cc(O)ccc21 (stereo not given) | -14.8 | 15.2 | 5.1 | 7.6 | 10.5 | 51.1* | -14.4
CN(C)S(=O)(=O)c1cccc(NC(=S)Nc2cccc3cnccc23)c1 | -18.1 | · | 0.2 | · | · | -229.1 | ·
COc1ccc(-n2nc3ccccc3n2)cc1 | -4.0 | -21.6 | -3.2 | -4.5 | -55.8 | 3.9 | ·
COc1ccc(C2CC3(CC(C)(C)NC(SC)=N3)Oc3cc(O)cc(C)c32)cc1 (stereo not given) | 0.4 | -9.7 | 17.7 | 3.7 | 6.0 | 44.2* | 9.3

Screens as filed in PubChem.
